Ten molecules from ChEMBL document CHEMBL4665752, “Synthesis and Antifungal Activity of Chromones and Benzoxepines from the Leaves of Ptaeroxylon obliquum” (2020) can be followed below.

In brackets after ≈: the same amount, converted by molar mass.

Holding throughout (type): functional
The test system of experiment [1] is Cryptococcus neoformans. As to the kind of experiment: Antifungal activity against Cryptococcus neoformans after 24 hrs by microdilution assay. Put shortly: (§1)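 Broth microdilution in triplicate; compounds in DMSO, serially diluted in sterile distilled water, final 25 to 0.2 μg/mL; fungi kept on Sabouraud dextrose agar, inocula diluted in Sabouraud dextrose broth. p-Iodonitrotetrazolium violet (0.2 mg/mL stock) added as growth indicator; incubation 35 °C, 100% relative humidity. MIC = lowest concentration inhibiting growth, read at 24 and 48 h. Amphotericin B positive, DMSO negative control.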
(In general: Dilution methods test growth across graded concentrations, often in twofold steps.)

For experiment [2], the system named is Cryptococcus neoformans. Put plainly: Antifungal activity against Cryptococcus neoformans after 48 hrs by microdilution assay. In a few lines: as §1
Experiment [3] relates to Candida albicans. As to the kind of experiment: Antifungal activity against Candida albicans ATCC 10231 after 48 hrs by microdilution assay. In a few lines: as §1
Experiment [4] deals with Candida albicans. As to the kind of experiment: Antifungal activity against Candida albicans ATCC 10231 after 24 hrs by microdilution assay. In a few lines:
as §1

With `Cc1cc(=O)c2c(O)cc3c(c2o1)CC=C(CO)CO3`, the minimum inhibitory concentration (MIC) (as a rule, the lowest concentration found to suppress growth) was 5.7 µM (≈ 1.56 µg/mL) against Cryptococcus neoformans [1], 5.7 µM (≈ 1.56 µg/mL) in the experiment with Cryptococcus neoformans [2], 11.4 µM (≈ 3.13 µg/mL) in the experiment with Candida albicans [3] and 11.4 µM (≈ 3.13 µg/mL) with Candida albicans [4].

Turning to `Cc1cc(=O)c2c(O)c3c(cc2o1)OCC(CO)=CC3`, the MIC came to 5.7 µM (≈ 1.56 µg/mL) in the experiment on Cryptococcus neoformans [1], 5.7 µM (≈ 1.56 µg/mL) against Cryptococcus neoformans [2], 11.4 µM (≈ 3.13 µg/mL) against Candida albicans [3] and 11.4 µM (≈ 3.13 µg/mL) in the experiment with Candida albicans [4].

Take `COc1cc2c(c(OC)c1C(C)=O)CC=C(CO)CO2`: the minimal inhibitory concentration (MIC) is 11.2 µM (≈ 3.12 µg/mL) with Cryptococcus neoformans [1], 11.2 µM (≈ 3.12 µg/mL) against Cryptococcus neoformans [2], 22.5 µM (≈ 6.26 µg/mL) against Candida albicans [3] and 11.2 µM (≈ 3.12 µg/mL) against Candida albicans [4].

With `CC(=O)OCC1=CCc2c(cc3oc(C)cc(=O)c3c2O)OC1`, the MIC with Cryptococcus neoformans [1] is 4.9 µM (≈ 1.55 µg/mL); against Cryptococcus neoformans [2], 4.9 µM (≈ 1.55 µg/mL); in the experiment on Candida albicans [3], 19.8 µM (≈ 6.26 µg/mL); against Candida albicans [4], 19.8 µM (≈ 6.26 µg/mL).

Turning to `CC(=O)OCC1=CCc2c(cc(O)c3c(=O)cc(C)oc23)OC1`, the MIC in the experiment with Cryptococcus neoformans [1], against Cryptococcus neoformans [2], with Candida albicans [3] and in the experiment with Candida albicans [4] was 9.9 µM (≈ 3.13 µg/mL) throughout.

Consider `Cc1cc(=O)c2c(O)cc(O)cc2o1` [NOREUGENIN], for which the MIC in the experiment with Cryptococcus neoformans [1], with Cryptococcus neoformans [2], against Candida albicans [3] and against Candida albicans [4] was 16.3 µM (≈ 3.13 µg/mL) throughout.

Consider `C=CCc1c2c(c(O)c(C(C)=O)c1OC)C=CC(C)(C)O2`, for which the MIC in the experiment on Cryptococcus neoformans [1] was determined as 21.7 µM (≈ 6.26 µg/mL); against Cryptococcus neoformans [2], 43.3 µM (≈ 12.5 µg/mL); against Candida albicans [3], 86.7 µM (≈ 25 µg/mL); against Candida albicans [4], 86.7 µM (≈ 25 µg/mL).

With `C[C@@H]1[C@H](O)[C@@H](C)/C=C/C=C/C=C/C=C/C=C/C=C/C=C/[C@H](O[C@@H]2O[C@H](C)[C@@H](O)[C@H](N)[C@@H]2O)C[C@@H]2O[C@](O)(C[C@@H](O)C[C@@H](O)[C@H](O)CC[C@@H](O)C[C@@H](O)CC(=O)O[C@H]1C)C[C@H](O)[C@H]2C(=O)O` [AMPHOTERICIN B], the MIC was determined as 0.42 µM (≈ 0.388 µg/mL) in the experiment with Cryptococcus neoformans [1], 0.42 µM (≈ 0.388 µg/mL) in the experiment with Cryptococcus neoformans [2], 0.84 µM (≈ 0.776 µg/mL) with Candida albicans [3] and 0.42 µM (≈ 0.388 µg/mL) with Candida albicans [4].

Turning to `C=CCc1c2c(c(O)c3c(=O)cc(C)oc13)C=CC(C)(C)O2`, the MIC with Cryptococcus neoformans [1] amounted to 10.5 µM (≈ 3.13 µg/mL); with Cryptococcus neoformans [2], 10.5 µM (≈ 3.13 µg/mL); against Candida albicans [3], 83.8 µM (≈ 25 µg/mL); in the experiment with Candida albicans [4], 41.9 µM (≈ 12.5 µg/mL).

As to `C=CCc1c(O)cc(O)c2c(=O)cc(C)oc12`, the minimal inhibitory concentration (MIC) against Cryptococcus neoformans [1], against Cryptococcus neoformans [2], against Candida albicans [3] and with Candida albicans [4] was 13.5 µM (≈ 3.14 µg/mL) in each case.
